Series [1] in a line: Cytotoxicity against human SKOV3 cells assessed as cell growth inhibition after 48 hrs by neutral red dye based assay. The series is classed as functional. The conditions noted are these: SK-OV-3, 48 h. In short, it runs like this: (§1)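 Cells kept in RPMI-1640 with 10% bovine serum and 60 µg/mL amikacin, 37 °C, 5% CO2. Seeded at 25,000 cells/well, left 24 h to adhere. Samples diluted in RPMI added, highest final concentration 10 µg/mL. Growth measured by neutral red uptake after 48 h exposure.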

The nature of series [2]: Selectivity index, ratio of IC50 for human DNA topoisomerase 1 to IC50 for Candida albicans DNA topoisomerase 1.
The test system of series [3] is Cryptococcus neoformans. Kind of series: Antimicrobial activity against Cryptococcus neoformans ATCC 52657. The class given is functional. The method in brief: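 Grown in mycophil broth 72 h, hemocytometer-counted, diluted to 200,000 CFU/mL. Exposed to diluted samples in 96-well plates, maximum final 50 µg/mL (DMSO up to 2.5%), incubated 30 °C. A630 readout. MIC is the lowest concentration inhibiting 80% of growth versus controls; IC50 read from concentration versus % growth graphs.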

Series [4] concerns Candida albicans. Description: Antimicrobial activity against Candida albicans B311. The series is classed as functional. The method in brief:
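Cultured in Sabouraud dextrose broth 24 h, counted by hemocytometer, diluted to 10,000 CFU/mL. Added to serially diluted samples in 96-well plates, top final concentration 50 µg/mL (≤2.5% DMSO), incubated 37 °C. Growth by A630. MIC is the lowest concentration giving 80% inhibition against controls; IC50 from concentration versus % growth plots.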

Series [5] in a line: Cytotoxicity against African green monkey Vero cells assessed as cell growth inhibition at 10 ug/ml after 48 hrs by neutral red dye based assay. The series is classed as toxicity. The conditions noted are these: chlorocebus sabaeus. The method in brief: as §1
The subject of series [6] is Plasmodium falciparum. Kind of series: Antimalarial activity against Plasmodium falciparum D6 infected in RBC after 48 hrs by lactate dehydrogenase assay. The conditions noted are these: D6, 48 h. The series is classed as functional. The method in brief:
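Parasites grown in A+ human erythrocytes in RPMI 1640 with 10% A+ human serum, 25 mM HEPES, 27 mM bicarbonate, 60 µg/mL amikacin, 37 °C under 90% N2/5% O2/5% CO2. Infected cells exposed 48 h in microtiter wells, highest concentration 4.8 µg/mL. Growth read by Malstat reagent (parasite LDH) with nitro blue tetrazolium reduction, absorbance 630 nm.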

The nature of series [7]: Inhibition of Candida albicans DNA topoisomerase 1 using pHOT1 as substrate after 30 mins by agarose gel electrophoresis. The method in brief:
(§2)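 Relaxation of supercoiled to relaxed DNA by TopoI measured with a commercial TopoI drug kit following kit protocol. IC50 calculated from dose-response curves of % inhibition versus concentration.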

Series [8] concerns the target T1, DNA topoisomerase 1 (Homo sapiens, UniProt P11387).
T1 sequence (P11387 whole entry): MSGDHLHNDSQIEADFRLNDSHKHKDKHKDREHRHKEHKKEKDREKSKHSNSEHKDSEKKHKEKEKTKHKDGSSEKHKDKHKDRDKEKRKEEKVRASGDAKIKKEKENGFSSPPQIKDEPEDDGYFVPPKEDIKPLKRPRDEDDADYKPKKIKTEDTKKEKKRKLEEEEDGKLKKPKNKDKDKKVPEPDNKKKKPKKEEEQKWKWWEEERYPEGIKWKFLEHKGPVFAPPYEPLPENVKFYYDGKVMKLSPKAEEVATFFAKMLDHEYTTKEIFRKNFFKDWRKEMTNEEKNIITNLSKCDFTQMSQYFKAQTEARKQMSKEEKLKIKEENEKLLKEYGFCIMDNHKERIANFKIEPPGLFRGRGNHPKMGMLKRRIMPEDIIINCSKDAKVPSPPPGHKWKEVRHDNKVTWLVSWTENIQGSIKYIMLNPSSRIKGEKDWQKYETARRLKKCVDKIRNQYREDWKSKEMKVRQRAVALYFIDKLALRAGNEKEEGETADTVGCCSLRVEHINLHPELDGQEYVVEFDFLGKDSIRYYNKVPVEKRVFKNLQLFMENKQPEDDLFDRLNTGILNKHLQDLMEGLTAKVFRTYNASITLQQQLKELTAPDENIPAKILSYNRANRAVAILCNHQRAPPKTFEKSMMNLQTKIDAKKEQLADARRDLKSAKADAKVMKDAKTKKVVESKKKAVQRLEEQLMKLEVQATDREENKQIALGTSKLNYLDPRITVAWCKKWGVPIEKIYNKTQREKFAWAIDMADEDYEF
Description: Inhibition of human DNA topoisomerase 1 using pHOT1 as substrate after 30 mins by agarose gel electrophoresis. In short, it runs like this: as §2

Series [9] can be described thus: Cytotoxicity against human KB cells assessed as cell growth inhibition after 48 hrs by neutral red dye based assay. The series is classed as functional. In short, it runs like this: as §1
Series [10] in a line: Cytotoxicity against human BT549 cells assessed as cell growth inhibition after 48 hrs by neutral red dye based assay. The class given is functional. As to conditions: BT-549, 48 h. The method in brief:
as §1

The subject of series [11] is Pseudomonas aeruginosa. Kind of series: Antimicrobial activity against Pseudomonas aeruginosa ATCC 15442. The class given is functional. The method in brief: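 Pseudomonas grown 24 h in trypticase soy broth, diluted 1:50. Combined with diluted samples in 96-well plates, top final concentration 50 µg/mL (≤2.5% DMSO), 37 °C incubation. Growth read at 630 nm. MIC is the lowest tested concentration inhibiting 80% of growth versus controls; IC50 from concentration versus % growth graphs.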

For series [12], the system named is Mycobacterium intracellulare. Description: Antimicrobial activity against Mycobacterium intracellulare ATCC 23068. The class given is functional. In short, it runs like this:
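Mycobacterium grown 72 h in Middlebrook medium with OADC supplement, diluted 1:30 in broth. Incubated at 37 °C with diluted samples in 96-well plates, highest final 50 µg/mL, DMSO at most 2.5%. Absorbance at 630 nm. MIC = lowest concentration with 80% growth inhibition relative to controls; IC50 from concentration versus % growth plots.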

A short description of series [13]: Cytotoxicity against human SK-MEL cells assessed as cell growth inhibition after 48 hrs by neutral red dye based assay. The series is classed as functional. The method in brief:
as §1

The results in this text go back to ChEMBL document CHEMBL3865847, “The synthesis and biological evaluation of alkyl and benzyl naphthyridinium analogs of eupolauridine as potential antimicrobial and cytotoxic agents” (Bioorg Med Chem, 2016).

As to `CC[n+]1ccc2c3c(nc4ccccc42)-c2ccccc2-c31.[I-]`, the IC50 was 1.3 µg/mL in series [1]; 6 µg/mL in series [3]; 16.7 µg/mL in series [4]; 0.033 µg/mL in [6]; 0.7 µg/mL in series [7]; 1.71 µM in series [8]. The values for the IC50 in series [9], in [10] and in [11] were 6.8 µg/mL, more than 10 µg/mL and 50 µg/mL, respectively. Moreover, the Ratio IC50 in [2] came out at 1. In addition, the values for the MIC80 in series [3] and in [4] were 12.5 µg/mL and 25 µg/mL, respectively. The Activity entry in [5] is reported as “Non-Toxic”.

In the case of `Clc1cccc(C[n+]2ccc3ccnc4c3c2-c2ccccc2-4)c1.[Br-]`, the IC50 was 0.055 µg/mL in series [1]; 0.18 µg/mL in series [3]; 3 µg/mL in series [4]; 0.0042 µg/mL in [6]; 21 µg/mL in series [7]; 53.7 µM in [8]. The figures for the IC50 in [9], in series [10] and in series [13] were 0.68 µg/mL, 1.6 µg/mL and 1.15 µg/mL, respectively. Besides, the Ratio IC50 in [2] was found to be 0.95. Moreover, the values for the MIC80 in [12], in [3] and in series [4] were 50 µg/mL, 0.78 µg/mL and 6.25 µg/mL, respectively. In addition, the Activity entry in [5] is “Non-Toxic”.

Take `C[n+]1ccc2c3c(nc4cc5c(cc42)OCO5)-c2ccccc2-c31.[I-]`: the IC50 in [1] was 1.2 µg/mL; in [3], 0.37 µg/mL; in [4], 16.1 µg/mL; in [6], 0.028 µg/mL; in [7], 0.425 µg/mL; in series [8], 1.02 µM. For the same compound, the half-inhibitory concentration (IC50) is 4.2 µg/mL in [9], 1.2 µg/mL in series [10] and 5 µg/mL in series [13]. For the same compound, the Ratio IC50 in series [2] was found to be 0.94. The MIC80 was 50 µg/mL in [12], 1.56 µg/mL in series [3] and 25 µg/mL in series [4]. The Activity entry in [5] is listed as “Non-Toxic”.

For the compound `COc1ccc2c(c1)-c1c3c-2nccc3cc[n+]1Cc1ccccc1.[Br-]`, the IC50 is 0.15 µg/mL in series [1]; 0.7 µg/mL in series [3]; 16.7 µg/mL in [4]; 0.032 µg/mL in [6]; 5.75 µg/mL in series [7]; 12.3 µM in series [8]. Moreover, the IC50 is 0.2 µg/mL in series [9], 1.1 µg/mL in [10] and 1.5 µg/mL in [13]. Also, the Ratio IC50 in series [2] stood at 1.15. The MIC80 in series [12] was 50 µg/mL; in [3], 1.56 µg/mL; in series [4], 25 µg/mL. Further, the Activity result in series [5] is “Non-Toxic”.

Consider `Cc1ccc2c(c1)-c1c3c-2nccc3cc[n+]1Cc1ccccc1.[Br-]`, for which the IC50 in series [1] was 0.58 µg/mL; in [3], 0.48 µg/mL; in series [4], 6.17 µg/mL; in series [6], 0.062 µg/mL; in series [7], 15 µg/mL; in series [8], 45 µM. Also, the IC50 in [9] came out at 0.52 µg/mL; in series [10], 1.8 µg/mL; in series [13] it was 1.4 µg/mL. Moreover, the Ratio IC50 in series [2] turned out to be 0.86. Moreover, the MIC80 is 50 µg/mL in series [12], 1.56 µg/mL in series [3] and 12.5 µg/mL in [4]. Further, the Activity entry in series [5] was “Non-Toxic”.

On to `C[n+]1ccc2c3c(nc4ccccc42)-c2ccccc2-c31.Cc1ccc(S(=O)(=O)[O-])cc1`, for which the IC50 in series [1] is 1.3 µg/mL; in [3] it was 1.93 µg/mL; in [4], 35 µg/mL; in series [6], 0.0385 µg/mL; in series [7] it was 0.7 µg/mL; in [8] it was 1.59 µM. For the same compound, the IC50 in [9] was 4.4 µg/mL; in series [10] it was 7.5 µg/mL; in series [13], more than 10 µg/mL; in series [11] it was 50 µg/mL. Also, the MIC80 in series [3] was 6.25 µg/mL. Also, the Activity entry in series [5] was “Non-Toxic”.

The IC50 is the concentration that gives 50% inhibition. What is called MIC80 is an inhibitory concentration at the 80% level, which refers to growth in some studies and to a panel of isolates in others.
